Compound activity from PubChem BioAssay.
TRPC4 block = TRPC4 (mouse) channel inhibition | Q9QUQ5 | HEK293 TRPC4beta/mu-opioid, DAMGO-evoked Fluo4 calcium flux; stronger effect = lower value | B-score at 10 µM | actives 0.39% (n = 300,000) | AID 2247;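 active = B-score over 3 SD under the library average, no early fluorescence shift, positive overall ratio signal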
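Assay system – HEK293 line stably carrying TRPC4beta and mu-opioid receptor · Doses – single dose · Detection – Fluo4 calcium-dye fluorescence, kinetic read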
TRPC4 act = opens the mouse TRPC4 cation channel; B-score at 10 µM; Q9QUQ5; actives 0.49% (n = 310,000); HEK293 TRPC4beta/mu-opioid, Fluo4 calcium fluorescence; stronger effect = higher value;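 active = B-score above 5 SD of library B-scores, and initial fluorescence ratio not above library mean plus 5 SD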;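 note: positive B-score marks a calcium rise read as TRPC4 activation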
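Technique: kinetic Fluo4 calcium fluorescence; Test system: TRPC4beta and mu-opioid receptor HEK293 stable cells; Measure: B-scored integrated calcium fluorescence ratio; Benchmarks: low control buffer alone, high control maximal DAMGO; Schedule: 45 min room-temperature Fluo4 loading, 110 s read.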
TRPC6 inhibitor = mouse TRPC6 channel inhibition | actives 1.1% (n = 310,000) | AID 2553 | HEK293-TRPC6, membrane potential dye, ACh-evoked depolarization; stronger effect = lower value | B-score at 10 µM | Q61143;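 active = B-score under library mean minus 3 SD, initial fluorescence not abnormally high, positive integrated signal ratio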;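 note: B-score derived from integrated fluorescence ratio over the kinetic read; more negative B-score means stronger inhibition of depolarization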
Target sequence (Q61143 whole entry, looked up): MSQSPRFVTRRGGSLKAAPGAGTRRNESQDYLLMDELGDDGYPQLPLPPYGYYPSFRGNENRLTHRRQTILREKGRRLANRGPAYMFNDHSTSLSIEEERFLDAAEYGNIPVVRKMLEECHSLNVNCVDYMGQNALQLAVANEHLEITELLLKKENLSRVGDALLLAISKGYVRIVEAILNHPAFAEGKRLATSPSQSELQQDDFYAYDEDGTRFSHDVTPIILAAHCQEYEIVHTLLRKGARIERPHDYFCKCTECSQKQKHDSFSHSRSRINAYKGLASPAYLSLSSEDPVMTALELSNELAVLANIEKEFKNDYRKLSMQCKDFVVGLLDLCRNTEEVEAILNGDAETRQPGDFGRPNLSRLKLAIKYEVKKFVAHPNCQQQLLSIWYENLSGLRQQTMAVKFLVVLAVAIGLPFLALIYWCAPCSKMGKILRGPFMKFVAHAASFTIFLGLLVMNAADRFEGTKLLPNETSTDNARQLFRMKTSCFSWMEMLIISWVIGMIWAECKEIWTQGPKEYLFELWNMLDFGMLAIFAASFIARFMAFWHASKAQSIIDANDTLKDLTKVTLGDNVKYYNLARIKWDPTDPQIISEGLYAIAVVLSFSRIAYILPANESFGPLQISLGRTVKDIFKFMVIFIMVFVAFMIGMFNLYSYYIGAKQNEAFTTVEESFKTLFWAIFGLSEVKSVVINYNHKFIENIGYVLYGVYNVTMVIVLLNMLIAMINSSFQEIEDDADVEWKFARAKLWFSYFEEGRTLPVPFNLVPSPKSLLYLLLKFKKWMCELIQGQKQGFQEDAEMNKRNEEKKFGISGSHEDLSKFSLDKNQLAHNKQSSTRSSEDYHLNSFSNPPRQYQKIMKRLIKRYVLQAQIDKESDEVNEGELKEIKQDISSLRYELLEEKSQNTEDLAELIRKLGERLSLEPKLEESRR
TRPC6 activator = mouse TRPC6 channel activation. HEK293-TRPC6 membrane potential dye fluorescence; stronger effect = higher value. B-score at 10 µM. actives 0.13% (n = 310,000). AID 2550;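 active = B-score of the integrated fluorescence ratio above library mean plus 3 SD, and starting fluorescence ratio within library mean plus 5 SD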;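 note: higher score means more depolarization so channel activation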
TRPC4 PAM = allosteric potentiators of mouse TRPC4 channel; actives 0.42% (n = 310,000); Q9QUQ5; AID 2227; B-score at 10 µM; HEK293 TRPC4beta/mu-opioid, DAMGO EC20, Fluo-4 Ca2+ flux; stronger effect = higher value;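 active = B-score of calcium response area above 5 SD of library B-scores, with initial fluorescence ratio within 5 SD of library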;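 note: B-score of integrated fluorescence ratio over time as area under calcium response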
Platelet DG rel = platelet dense granule release activity; human platelet-rich plasma, SFLLRN dense granule ATP release, luminescence; inhibition, %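 (compounds screened at 7.5 µM in platelet-rich plasma)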; actives 0.22% (n = 300,000); AID 1663;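 active = mean replicate score, as percent of positive control, at or above 50; inconclusive = mean below 50 but at least one replicate at or above 50; inactive = mean and every replicate below 50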
TRPC4 sel inh 2 = mouse TRPC4 off-target activity of TRPC6 inhibitors, second screen | inhibition, % at 10 µM | actives 42% (n = 920) | HEK293 TRPC4/MOR, membrane potential dye fluorescence; channel activated by saturating DAMGO dose | shares compounds with TRPC6 inhibitor;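 active = compounds whose fluorescence signal differed from control wells by over 3 SD, either direction, in both duplicate plates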
TRPC4 spec = selectivity of TRPC6 inhibitors: effect on mouse TRPC4; shares compounds with TRPC6 inhibitor; HEK293 TRPC4/mu-opioid, membrane potential fluorescence; activity change, negative = inhibition, % at 10 µM; actives 61% (n = 920); AID 2777;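 active = rise or fall in signal beyond 3 SD of buffer-only wells in both replicate plates, either sign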;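 note: integrated kinetic ratio of fluorescence range over baseline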
HEK293 MPD ctr 2-1 = second counter-screen for TRPC6 inhibitors: parental HEK293 cells; signal change vs control, % at 10 µM; actives 31% (n = 920); parental HEK293 membrane potential dye fluorescence; maximal acetylcholine challenge after compound addition; shares compounds with TRPC6 inhibitor;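 active = membrane potential signal moving either way by over 3 SD of the maximum-effect control, in both duplicate plates, meaning non-specific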
HEK293 MPD ctr-1 = counter-screen for TRPC6 inhibitors: effect in parental HEK293 cells | AID 2780 | membrane potential signal change, % at 10 µM | shares compounds with TRPC6 inhibitor | parental HEK293 membrane potential dye fluorescence | actives 60% (n = 920);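 active = membrane potential signal shifting up or down by more than 3 SD of buffer-only wells, on both duplicate plates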
HEK293 MPD ctr-2 = parental HEK293 nonspecific activity of TRPC6 modulators. actives 51% (n = 2,400). membrane potential signal change, % at 10 µM. membrane potential dye fluorescence. shares compounds with TRPC6 inhibitor;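 active = membrane potential signal moves up or down beyond 5 SD from buffer-only wells, on both duplicate plates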
HEK293 MPD ctr 2-2 = parental HEK293 nonspecific activity of TRPC6 modulators, second screen. shares compounds with TRPC6 inhibitor. membrane potential dye fluorescence; after compound, maximal acetylcholine stimulation. inhibition, % at 10 µM. actives 14% (n = 2,400). AID 488926;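 active = membrane potential signal drops by more than 5 SD from the mean control signal, in both duplicate plates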;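 note: plate controls were acetylcholine ECmax control wells for no effect and buffer only wells for full effect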
TRPC4/MOR mod = selectivity of TRPC6 modulators against mouse TRPC4. shares compounds with TRPC6 inhibitor. HEK293 TRPC4/mu-opioid, membrane potential fluorescence. percent change from control (negative = decrease, positive = increase), % at 10 µM. actives 69% (n = 2,400). AID 488927;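 active = membrane potential signal moved up or down beyond 5 SD of buffer control wells, in both duplicate plates, actives on both sides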;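 note: plate controls were assay buffer wells for no effect and DAMGO maximal-effect wells for full effect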
TRPC4/MOR inh 2 = second check of whether TRPC6 modulators also affect mouse TRPC4; actives 55% (n = 2,400); shares compounds with TRPC6 inhibitor; inhibition, % at 10 µM; AID 488928; HEK293 TRPC4/mu-opioid, membrane potential dye fluorescence; stimulated with maximal-effect DAMGO;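 active = drop in membrane potential signal beyond 5 SD of the control wells in both duplicate plates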;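 note: TRPC4 counter screen for TRPC6 hits run under conditions tuned for TRPC6 not TRPC4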
TRPC6 inh conf = mouse TRPC6 inhibitor confirmation. shares compounds with TRPC6 inhibitor. HEK293-TRPC6, membrane potential dye, ACh-evoked depolarization. inhibition, % at 10 µM. actives 43% (n = 3,300);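 active = fluorescence ratio falls more than 5 SD below the full-stimulation control mean, in both duplicate runs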;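 note: integrated fluorescence ratio of peak minus minimum over baseline after agonist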
TRPC6 act confirm = mouse TRPC6 activator confirmation | activation, % at 10 µM | actives 11% (n = 2,800) | shares compounds with TRPC6 inhibitor | HEK293-TRPC6 membrane potential dye fluorescence, FDSS;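 active = ratio signal rise beyond 5 SD above unstimulated control wells' mean, seen in both duplicate runs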;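 note: plate controls were buffer EC0 wells for no effect and acetylcholine ECmax response for full effect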
The depositor's hits bear a star; i = inactive; ? = inconclusive; / = not tested or not shown; + = active, no number. The list is not random: actives were taken first. Their share in the collection is about 2.5%.

SMILES	TRPC4 block	TRPC4 act	TRPC6 inhibitor	TRPC6 activator	TRPC4 PAM	Platelet DG rel	HEK293 MPD ctr-2	HEK293 MPD ctr 2-2	TRPC4/MOR mod	TRPC4/MOR inh 2	TRPC6 inh conf	TRPC6 act confirm	others
COc1ccc(S(=O)(=O)N2CCOCC2)cc1NC(=O)c1cccc(Cl)c1	i	i	i	i	i	-6.9	/	/	/	/	/	/
Cn1c(=O)c(C=Nc2ccccc2)c(O)c2ccccc21	i	i	i	i	i	-29.9	/	/	/	/	/	/
COC(=O)c1ccc(NC(=O)CN2CCN(CC#N)CC2)cc1	i	i	i	i	i	-2.8	/	/	/	/	/	/
OCCNCc1cc(Br)ccc1OCc1ccc(Cl)cc1	i	i	-5.65*	i	i	-1.1	101.5%*	i	17.0%*	89.0%*	45.0%*	/
O=C(COC(=O)c1cc(-c2ccccc2Cl)nc2ccccc12)Nc1ncc(C(F)(F)F)cc1Cl	i	i	i	i	i	9.0	/	/	/	/	/	/
CCCN1C=CC(=CC=C(C#N)C#N)C=C1	i	i	i	i	i	-6.3	/	/	/	/	/	/
C#CCn1cnc2c(oc3ccccc32)c1=O	i	i	-5.03*	i	i	0.3	i	i	i	i	i	i
O=C(CN1CCOc2ccccc21)N1CCN(c2cccc(Cl)c2)CC1	i	i	-5.48*	i	i	-0.6	i	i	i	36.0%*	i	i
Cc1cc(C)c2nc(NC(=O)c3cccc(S(=O)(=O)N4CCc5ccccc54)c3)sc2c1	i	i	i	i	i	-0.4	/	/	/	/	/	/
CCOC(=O)C1=C(C)NC(C)=C(C(=O)OCC)C1c1sccc1C	i	i	-5.38*	i	i	-1.3	i	i	i	39.5%*	i	i
CCCC(=O)N(Cc1cc(=O)[nH]c2ccccc12)c1ccccc1C	i	i	i	i	i	-0.8	/	/	/	/	/	/
Cc1ccc(C(=O)Nn2c(C)nc3ccccc3c2=O)cc1C	i	i	i	i	i	1.0	/	/	/	/	/	/
Cc1ccc(S(=O)(=O)CC(=O)Nc2ccc(Cl)cn2)cc1	i	i	i	i	i	-2.7	/	/	/	/	/	/
CC(C)(C)C(=O)/C=c1\s/c(=C\c2ccc(-c3ccc([N+](=O)[O-])cc3)o2)c(=O)n1CC(=O)NC(N)=O	i	62*	i	57.3*	21*	-1.3	+	i	348.0%*	i	i	418.0%*
CN1CCN(c2ccc(CNC(=O)c3cc4ccccc4o3)cc2)CC1	i	i	-5.33*	i	i	5.0	i	i	i	32.0%*	i	i
CCOC(=O)N1CCC(N(C(=O)Nc2ccc(Cl)c(Cl)c2)C(C)CC)CC1 (stereo unspecified)	i	i	-6.42*	i	i	-9.9	i	i	i	i	i	i
CCCn1nc(C(=O)NNC(=O)Cc2ccc(S(=O)(=O)N3CCOCC3)s2)c2ccccc2c1=O	i	i	i	i	i	-10.1	/	/	/	/	/	/
O=C1CNC(=S)N1Cc1cccc(Cl)c1	i	i	-6.95*	i	i	-1.7	/	/	/	/	i	i	TRPC4 sel inh 2=i;TRPC4 spec=-12.1%*;HEK293 MPD ctr 2-1=i;HEK293 MPD ctr-1=i
Oc1ccc(-c2cn3ccccc3n2)cc1O	i	i	i	i	i	7.1	/	/	/	/	/	/
COc1cc2nc(Nc3ccc(C)c(Cl)c3)nc(N)c2cc1OC	i	i	i	i	i	2.2	/	/	/	/	/	/
CCOC(=O)C1(Cc2cccc(Cl)c2)CCCN(C(=O)CCSC)C1 (stereo unspecified)	i	i	-5.33*	i	i	-6.2	152.0%*	i	36.5%*	i	53.5%*	/
Brc1cccc(-c2cnc3n2CCCCC3)c1	i	i	-5.42*	i	i	2.7	136.0%*	i	23.5%*	48.5%*	54.5%*	/
CCOC(=O)c1c(C)n(C)c2ccc(OC)c(NC(=O)CCN3CCC(Cc4ccccc4)CC3)c12	i	i	-5.24*	i	i	7.6	i	i	i	69.5%*	53.5%*	i
CN(C)c1cc(Nc2ccc(O)cc2)c([N+](=O)[O-])c2nonc12	i	i	i	i	i	-2.8	/	/	/	/	/	/
O=C1NC(=Nc2ccccc2Cl)S/C1=C\c1cc([N+](=O)[O-])ccc1O	i	82*	i	33.6*	i	-1.5	+	i	380.0%*	65.0%*	i	657.5%*
COc1cc(C(=O)Nc2ccc(NC(=O)c3cccc(Cl)c3)nc2)cc(OC)c1OC	i	i	-5.42*	i	i	0.5	i	i	i	i	i	i
O=C(CNc1ccc(Oc2ccccc2)cc1)N1CCOCC1	i	i	-5.72*	i	i	-2.3	i	i	i	i	i	i
